Assay results from different studies.
Protocols differ between the studies behind these lines.
CYP2A6: Cytochrome P450 2A6 (CYP2A6, Homo sapiens, UniProt P11509)
BRD4 BD1: Bromodomain-containing protein 4, BD1 (BRD4, Homo sapiens, UniProt O60885)
Slc6a4: Sodium-dependent serotonin transporter (Slc6a4, Rattus norvegicus, UniProt P31652)
OPRM1: Mu-type opioid receptor (OPRM1, Homo sapiens, UniProt P35372)

C#Cc1ccc2oc(-c3ccccc3)cc(=O)c2c1 has a Ki of > 25000 nM (CYP2A6; enzyme activity, inhibitor; 6 min, pH 7.6).
O=C(NCC1CC1)c1cc(N2CC[C@H](O)C2)nc(N2CCC[C@@H](c3ccccc3)C2)n1 gave a Ki of 180 nM (N-acyl-phosphatidylethanolamine-hydrolyzing phospholipase D (Napepld, Mus musculus, UniProt Q8BH82); enzyme activity, inhibitor, fluorescence).
With C#Cc1cccc(-c2cc(=O)c3ccccc3o2)c1 the Ki was > 25000 nM (CYP2A6; enzyme activity, inhibitor; 6 min, pH 7.6).
The Kd of Cn1nnc2ccc(NC(=O)c3cccc(C(=O)O)c3)cc21 is reported as 6.9 µM (BRD4 BD1; binding, competition with immobilised ligand).
CCCN1CCN(c2ccc(-c3cncc(Cl)c3N3CCC4(CCNC4=O)CC3)cc2)CC1 has a Kd of 1.75 µM (Glycogen synthase kinase-3 alpha (GSK3A, Homo sapiens, UniProt P49840); cell-free assay; lysate).
Cc1occc(=S)c1O gave a Ki of 3100 nM (Carbonic anhydrase 15 (Mus musculus, UniProt Q99N23); enzyme activity, inhibitor, stopped-flow).
For CNC(=O)[C@@]12C[C@@H]1[C@@H](n1cnc3c(NC)nc(C#C[c-]4cccc4)nc31)[C@H](O)[C@@H]2O.[Fe+2].c1cc[cH-]c1, the Ki was 5.46 nM (Adenosine receptor A3 (Mus musculus, UniProt Q61618); ligand displacement, radioligand; cell membranes).
O[C@H]1[C@H](n2cnc3c(NC(C4CCCCC4)C4CCCCC4)nc(Cl)nc32)[C@H]2C[C@@]2(CF)[C@H]1O has a Ki of 1990 nM (5-hydroxytryptamine receptor 1D (HTR1D, Homo sapiens, UniProt P28221); cell-free assay, radioligand).
CN(C)CCN(Cc1ccccc1)Cc1c(F)cccc1Cl has a Ki of 212 nM (Slc6a4; ligand displacement, radioligand).
CCCCN1CCC(COC(=O)c2ccc(N)c(OCF)c2)CC1 gave a Ki of > 10000 nM (OPRM1; cell-free assay, radioligand).
The Kd of Oc1ccc(-c2nc(-c3ccncc3)c(-c3ccc(F)cc3)[nH]2)cc1 is reported as 3.42 µM (BRD4 BD1; binding, ITC).
The EC50 of COc1cc2c(cc1OC)C(=O)N(CCCCN1C(=O)/C(=N\NC(=S)N(C)C)c3ccccc31)CC2 is reported as 11 µM (ATP-dependent translocase ABCB1 (ABCB1, Homo sapiens, UniProt P08183); transporter efflux, inhibitor, fluorescence; MDCK-MDR1).
The Ki of O=c1cc(-c2ccccc2)oc2c1ccc1ccccc12 is reported as > 25000 nM (CYP2A6; enzyme activity, inhibitor; 6 min, pH 7.6).
The Ki of Cc1c(C(=O)NN2CCOCC2)nn(-c2ccc(Cl)cc2Cl)c1-c1ccc(I)cc1 is reported as 2140 nM (OPRM1; ligand displacement, radioligand; cell membranes).
With CN1CCN(Cc2cccc(Oc3ccccc3)c2)CC1 the Ki was > 20000 nM (Slc6a4; ligand displacement, radioligand).
C#Cc1ccccc1-c1cc(=O)c2ccccc2o1 gave a Ki of > 25000 nM (CYP2A6; enzyme activity, inhibitor; 6 min, pH 7.6).
The Ki of Cc1cc(N)nc(CCc2cccc([C@@H](N)Cc3cc(C)cc(N)n3)c2)c1 is reported as ~100 nM (Nitric oxide synthase 1 (Nos1, Rattus norvegicus, UniProt P29476); enzyme activity, inhibitor).
